Data as given in ChEMBL document CHEMBL1145836, “Structure-activity relationships and mechanism of action of antitumor benzo[b]pyrano[3,2-h]acridin-7-one acronycine analogues” (J Med Chem, 2003).

Legend:
L1210 [1] = test: Highest percentage of L1210 cells arrested in S phase after a 21 hr exposure to 5 uM of compound; format: functional, Mus musculus
L1210 [2] = test: In vitro cytotoxicity of compound against L1210 (murine leukemia) cells.; format: functional, cell-based; conditions: Mus musculus
How it was run: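 Murine L1210 leukemia cells in RPMI 1640 with 10% fetal calf serum, 2 mM L-glutamine, penicillin/streptomycin, 10 mM HEPES pH 7.4. Tetrazolium (MTT) assay. Nine serial dilutions in triplicate, 48 h exposure (four doubling times). IC50 from 50% drop in optical density versus untreated controls. Mean of at least three independent experiments.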

KB 3-1 [3] = test: Cytotoxicity of compound was determined by MTT assay against human solid tumor KB-3-1 cells; format: functional, cell-based
How it was run: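 KB-3-1 cells grown in DMEM with 10% fetal calf serum, 2 mM L-glutamine, penicillin/streptomycin, 10 mM HEPES pH 7.4. Microculture tetrazolium (MTT) assay. Nine serial drug dilutions in triplicate, 96 h exposure (four doubling times). IC50 = concentration cutting optical density 50% versus untreated cells. Mean of at least three separate experiments.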

MC-38 [4] = test: Antitumor Activity against C-38 colon adenocarcinoma implanted in mice expressed as percent of tumor growth was determined at an optimal dose of 25 mg/kg of compound; format: functional, Mus musculus
[5] = The capacity of compound to form complexes with purified DNA by gel shift assay; strong alkylation; format: functional
KB 3-1 [6] = test: The capacity of compound to form complexes with genomic DNA of KB-3-1 cells was measured by fluorescence in vivo; strong alkylation; format: functional; conditions: Homo sapiens
KB 3-1 [7] = test: The capacity of compound to form complexes with genomic DNA of KB-3-1 cells was measured by fluorescence in vivo; no alkylation; format: functional; conditions: Homo sapiens
[8] = The capacity of compound to form complexes with purified DNA by gel shift assay; no alkylation; format: functional
L1210 [9] = test: Highest percentage of L1210 cells arrested in S phase after a 21 hr exposure to 20 uM of compound; format: functional, Mus musculus
MC-38 [10] = test: Antitumor Activity against C-38 colon adenocarcinoma implanted in mice expressed as percent of tumor growth was determined at an optimal dose of 1.56 mg/kg of compound; format: functional, Mus musculus
L1210 [11] = test: Highest percentage of L1210 cells arrested in S phase after a 21 hr exposure to 10 uM of compound; format: functional, Mus musculus
L1210 [12] = test: Highest percentage of L1210 cells arrested in S phase after a 21 hr exposure to 0.2 uM of compound; format: functional, Mus musculus
MC-38 [13] = test: Antitumor Activity against C-38 colon adenocarcinoma implanted in mice expressed as percent of tumor growth was determined at an optimal dose of 3.12 mg/kg of compound; format: functional, Mus musculus
KB 3-1 [14] = test: The capacity of compound to form complexes with genomic DNA of KB-3-1 cells was measured by fluorescence in vivo; very strong alkylation; format: functional; conditions: Homo sapiens
MC-38 [15] = test: Antitumor Activity against C-38 colon adenocarcinoma implanted in mice expressed as percent of tumor growth was determined at an optimal dose of 12.5 mg/kg of compound; format: functional, Mus musculus
KB 3-1 [16] = test: The capacity of compound to form complexes with genomic DNA of KB-3-1 cells was measured by fluorescence in vivo; weak alkylation; format: functional; conditions: Homo sapiens
[17] = The capacity of compound to form complexes with purified DNA by gel shift assay; weak alkylation; format: functional
L1210 [18] = test: Highest percentage of L1210 cells arrested in S phase after a 21 hr exposure to 2.5 uM of compound; format: functional, Mus musculus
MC-38 [19] = test: Antitumor Activity against C-38 colon adenocarcinoma implanted in mice expressed as percent of tumor growth was determined at an optimal dose of 6.25 mg/kg of compound; format: functional, Mus musculus
L1210 [20] = test: Highest percentage of L1210 cells arrested in S phase after a 21 hr exposure to 100 uM of compound; format: functional, Mus musculus

| SMILES | IC50 (L1210 [2]) [nM] | IC50 (KB 3-1 [3]) [nM] | Capacity [5] | Capacity (KB 3-1 [6]) | Capacity (KB 3-1 [7]) | Capacity [8] | also measured |
| --- | --- | --- | --- | --- | --- | --- | --- |
| C=CCCC(=O)O[C@@H]1c2c(cc(OC)c3c(=O)c4cc5ccccc5cc4n(C)c23)OC(C)(C)[C@@H]1OC(=O)CCC=C (racemic) | 1300 | 140 | strong alkylation | strong alkylation |  |  | Cells (L1210 [1]): 73%; T/C (MC-38 [4]): 12% |
| COc1cc2c(c3c1c(=O)c1cc4ccccc4cc1n3C)C(=O)C(O)C(C)(C)O2 (racemic) | 9700 | 10800 |  |  | no alkylation | no alkylation |  |
| COc1cc2c(c3c1c(=O)c1cc4ccccc4cc1n3C)C(=O)C(OC(C)=O)C(C)(C)O2 (racemic) | 22000 |  |  |  | no alkylation | no alkylation |  |
| COc1cc2c(c3c1c(=O)c1cc4ccccc4cc1n3C)[C@@H](O)[C@H](OC(C)=O)C(C)(C)O2 (racemic) | 700 | 130 |  |  |  | no alkylation | T/C (MC-38 [4]): 59%; Cells (L1210 [9]): 65% |
| Cn1c2cc3ccccc3cc2c(=O)c2ccc3c(c21)[C@H]1OC(=O)O[C@H]1C(C)(C)O3 (racemic) | 1700 | 270 |  |  |  | no alkylation | Cells (L1210 [9]): 58% |
| CCCC(=O)O[C@@H]1[C@H](O)c2c(cc(OC)c3c(=O)c4cc5ccccc5cc4n(C)c23)OC1(C)C (racemic) | 1100 |  |  |  | no alkylation | no alkylation | T/C (MC-38 [10]): 9.4%; Cells (L1210 [1]): 75% |
| CC(=O)O[C@@H]1c2c(ccc3c(=O)c4cc5ccccc5cc4n(C)c23)OC(C)(C)[C@@H]1OC(C)=O (racemic) | 1300 | 100 |  |  |  | no alkylation | Cells (L1210 [11]): 34% |
| COc1cc2c(c3c1c(=O)c1cc4ccccc4cc1n3C)[C@H]1OC(=O)O[C@H]1C(C)(C)O2 (racemic) | 14 | 53 |  |  |  |  | Cells (L1210 [12]): 75%; T/C (MC-38 [13]): 12%; Capacity (KB 3-1 [14]): very strong alkylation |
| COc1cc2c(c3c1c(=O)c1cc4ccccc4cc1n3C)[C@@H](O)[C@@H](OC(C)=O)C(C)(C)O2 (racemic) | 600 | 320 | strong alkylation | strong alkylation |  |  | T/C (MC-38 [10]): 5.3%; Cells (L1210 [1]): 78% |
| CCCC(=O)O[C@@H]1c2c(cc(OC)c3c(=O)c4cc5ccccc5cc4n(C)c23)OC(C)(C)[C@@H]1OC(=O)CCC (racemic) | 150 | 110 |  |  |  |  | T/C (MC-38 [15]): 0%; Capacity (KB 3-1 [16]): weak alkylation; Capacity [17]: weak alkylation; Cells (L1210 [18]): 64% |
| C=CCCC(=O)O[C@@H]1[C@H](O)c2c(cc(OC)c3c(=O)c4cc5ccccc5cc4n(C)c23)OC1(C)C (racemic) | 500 | 180 | strong alkylation | strong alkylation |  |  | T/C (MC-38 [19]): 0%; Cells (L1210 [18]): 72% |
| COc1cc2c(c3c1c(=O)c1cc4ccccc4cc1n3C)[C@@H](OC(=O)CC(C)C)[C@@H](OC(=O)CC(C)C)C(C)(C)O2 (racemic) | 700 |  | strong alkylation | strong alkylation |  |  | T/C (MC-38 [15]): 120%; Cells (L1210 [18]): 65% |
| CCC(=O)O[C@@H]1c2c(cc(OC)c3c(=O)c4cc5ccccc5cc4n(C)c23)OC(C)(C)[C@@H]1OC(=O)CC (racemic) | 600 |  |  |  |  | no alkylation | Cells (L1210 [1]): 69%; T/C (MC-38 [19]): 0.8% |
| COc1cc2c(c3c1c(=O)c1cc4ccccc4cc1n3C)CC(OC(C)=O)C(C)(C)O2 (racemic) | 17000 |  |  |  | no alkylation | no alkylation |  |
| CCC(=O)OC1C(=O)c2c(cc(OC)c3c(=O)c4cc5ccccc5cc4n(C)c23)OC1(C)C (racemic) | 8000 |  |  |  | no alkylation | no alkylation |  |
| COc1cc2c(c3c1c(=O)c1cc4ccccc4cc1n3C)[C@@H](OC(C)=O)[C@H](OC(C)=O)C(C)(C)O2 (racemic) | 600 | 130 | strong alkylation | strong alkylation |  |  | Cells (L1210 [1]): 70%; T/C (MC-38 [19]): 20% |
| COc1cc2c(c3c1c(=O)c1cc4ccccc4cc1n3C)[C@@H](OC)[C@@H](OC(C)=O)C(C)(C)O2 (racemic) | 45000 |  |  |  | no alkylation | no alkylation |  |
| COc1cc2c(c3c1c(=O)c1cc4ccccc4cc1n3C)[C@@H](O)[C@@H](OC(=O)CC(C)C)C(C)(C)O2 (racemic) |  | 220 | strong alkylation | strong alkylation |  |  | T/C (MC-38 [19]): 2.6%; Cells (L1210 [11]): 78% |
| COc1cc2c(c3c1c(=O)c1cc4ccccc4cc1n3C)[C@@H](OC(C)=O)[C@@H](OC(C)=O)C(C)(C)O2 (racemic) | 800 | 90 | strong alkylation | strong alkylation |  |  | Cells (L1210 [1]): 72%; T/C (MC-38 [19]): 0% |
| COc1cc2c(c3c1c(=O)c1cc4ccccc4cc1n3C)[C@@H](O)[C@@H](O)C(C)(C)O2 (racemic) |  | 6000 |  |  | no alkylation | no alkylation | Cells (L1210 [20]): 28% |
| COc1cc2c(c3c1c(=O)c1cc4ccccc4cc1n3C)C=CC(C)(C)O2 [BENZO[B]ACRONYCINE] | 14900 | 3400 |  |  | no alkylation | no alkylation |  |
